Here are results for four compounds from paper PMC13386513 (Journal of medicinal chemistry, 2025).

The structures appear in SMILES notation.

The test system of data set [1] is p-tau-treated SH-SY5Y cells. As to the kind of experiment: Cell morphology by contrast microscopy. As to conditions: p-tau 0.5 μM plus ligand 1 5 μM, 24 h. The format is cell-based, human.
For another data set, the target named is p-tau (Homo sapiens, UniProt P10636). As to the kind of experiment: Transmission electron microscopy of p-tau. To be noted: p-tau 10 μM, 24 h incubation, 37 °C, Tris pH 7.4.
Data set [2] deals with Xbp1s, P58ipk, ATF4 expression in SH-SY5Y cells. As to the kind of experiment: qRT-PCR of ER stress response induced by tunicamycin or thapsigargin. The format is cell-based, human. To be noted: 24 h. A general note: Quantitative PCR measures a nucleic acid by following its amplification.
The subject of data set [3] is ATF4, CHOP, GADD34, TRB3 expression in SH-SY5Y cells. As to the kind of experiment: qRT-PCR of ER stress-associated pro-apoptotic factors in p-tau-treated cells. The format is cell-based, human. As to conditions: p-tau 0.5 μM plus ligand 5 μM, 24 h.
For data set [4], the system named is spliced Xbp1 mRNA, BiP, ERdj4 expression in SH-SY5Y cells. As to the kind of experiment: qRT-PCR of ER stress markers and UPR mediators in p-tau-treated cells. Format: cell-based, human. To be noted: p-tau 0.5 μM plus ligand 5 μM, 24 h.
The next data set deals with SH-SY5Y cells. Put plainly: Cytotoxicity of the ligands alone, cell viability. The format is cell-based. As to conditions: 8 μM.
Data set [5] concerns p-tau-treated SH-SY5Y cells. As to the kind of experiment: Cytoprotective activity against p-tau, cell viability. To be noted: 0.5 μM p-tau overnight, compound 8 μM. The format is cell-based, human. Put shortly: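 SH-SY5Y cells (passage 8–19; EMEM/F12, 10% FBS, 1% Pen-Strep) seeded 40,000/well in 24-well plates and grown overnight. Pretreated with test compound for 12 h, then exposed overnight to recombinant p-tau (E. coli BL21-expressed, heat-treated, TEV-cleaved). CCK-8 added for 2 h at 37 °C; OD read at 450 nm. Normalized to no-treatment mean; relative viability expressed against p-tau-only treatment.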

Data set [6] relates to TNFα, IL1β, IRF3 expression in SH-SY5Y cells. Put plainly: qRT-PCR of pro-inflammatory factors in p-tau-treated cells. The format is cell-based, human. To be noted: p-tau 0.5 μM plus ligand 5 μM, 24 h.
The subject of another data set is heparanase. As to conditions: previous report; cited from earlier work.

Sequence of p-tau (P10636 1-412 isoform P10636-7): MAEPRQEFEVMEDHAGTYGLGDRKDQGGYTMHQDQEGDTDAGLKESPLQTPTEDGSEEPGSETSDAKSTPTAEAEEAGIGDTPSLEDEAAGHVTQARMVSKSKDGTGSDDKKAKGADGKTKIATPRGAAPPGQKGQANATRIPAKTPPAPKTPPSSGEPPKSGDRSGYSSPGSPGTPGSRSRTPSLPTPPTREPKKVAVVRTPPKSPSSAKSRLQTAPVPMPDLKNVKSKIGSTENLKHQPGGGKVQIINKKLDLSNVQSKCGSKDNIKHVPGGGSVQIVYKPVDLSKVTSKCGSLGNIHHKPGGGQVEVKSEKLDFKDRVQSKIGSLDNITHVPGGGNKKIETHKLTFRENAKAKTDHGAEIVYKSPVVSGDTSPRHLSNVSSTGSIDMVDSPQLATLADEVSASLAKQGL

Turning to `COC(=O)[C@]12CCC(C)(C)C[C@H]1C1=CCC3[C@@]4(C)CC[C@H](O[C@@H]5O[C@H](COS(=O)(=O)O)[C@@H](O[C@@H]6O[C@H](C(=O)O)[C@@H](O[C@H]7O[C@H](COS(=O)(=O)O)[C@@H](O)[C@H](O)[C@H]7NS(=O)(=O)O)[C@H](O)[C@H]6O)[C@H](O)[C@H]5NS(=O)(=O)O)C(C)(C)C4CC[C@@]3(C)C1(C)CC2` (stereo partly drawn) [Compound 1, 3β-(2-N-Sulfo-2-deoxy-6-O-sulfo-α-D-glucopyranosyl-(1 → 4)-β-D-glucopyranosyluronate-(1 → 4)-2-N-sulfo-2-deoxy-6-O-sulfo-β-D-glucopyranosyloxy)-methyloleanolate], in data set [1], the “cell density and morphology” value is “remarkably recovered cell density and morphology”. On p-tau, the “morphology of p-tau (TEM)” value is reported as “reorganization of p-tau from an amorphous structure into more ordered clusters”. Also, the “Tg-induced ER stress response (Xbp1s, P58ipk, ATF4)” value in data set [2] (Tg 0.5 μM plus ligand 1 5 μM) is reported as “failed to attenuate”. In addition, the “Tm-induced ER stress response (Xbp1s, P58ipk, ATF4)” value in [2] (Tm 5 μg/mL plus ligand 1 5 μM) is “failed to attenuate”. Besides, the “expression of ATF4, CHOP, GADD34 and TRB3” value in data set [3] was “significantly lowered”. For the same compound, the “expression of spliced Xbp1 mRNA, BiP and ERdj4 (p-tau-induced ER stress response/UPR)” value in data set [4] was “strong protective effects”. Moreover, the “cytotoxicity of the compound alone” value in the data set on SH-SY5Y cells is listed as “did not exhibit cytotoxicity”. Besides, the relative viability result in data set [5] is listed as “around 0.6”. In addition, the “p-tau-induced inflammatory response (IL1β, TNFα, IRF3 expression)” value in [6] was “able to protect cells”.
Take `O=C(O)[C@H]1O[C@@H](O[C@H]2[C@H](O)[C@@H](NS(=O)(=O)O)[C@H](OCCNS(=O)(=O)O)O[C@@H]2COS(=O)(=O)O)[C@H](O)[C@@H](O)[C@@H]1O[C@H]1O[C@H](COS(=O)(=O)O)[C@@H](O)[C@H](O)[C@H]1NS(=O)(=O)O` [Compound 2]: in the data set with heparanase, the heparanase inhibition result is recorded as “potent heparanase inhibitor”. The “expression of ATF4, CHOP, GADD34 and TRB3” value in data set [3] is “did not reduce”. In addition, the “expression of spliced Xbp1 mRNA, BiP and ERdj4 (p-tau-induced ER stress response/UPR)” value in data set [4] was “did not offer protection”. In the data set with SH-SY5Y cells, the “cytotoxicity of the compound alone” value is “did not exhibit cytotoxicity”. Moreover, the relative viability in data set [5] was found to be 0.3. In addition, in data set [6], the “p-tau-induced inflammatory response (IL1β, TNFα, IRF3 expression)” value is listed as “did not offer protection”.
As to `COC(=O)[C@]12CCC(C)(C)C[C@H]1C1=CCC3[C@@]4(C)CC[C@H](O)C(C)(C)C4CC[C@@]3(C)C1(C)CC2` (stereo partly drawn) [OAME, oleanolic acid methyl ester, reference compound], the “cytotoxicity of the compound alone” value in the data set with SH-SY5Y cells is “did not exhibit cytotoxicity”.
As for `CN1CCc2cccc3c2[C@H]1Cc1ccc(O)c(O)c1-3` [apomorphine, reference compound], the “morphology of p-tau (TEM)” value at p-tau is “reorganization of p-tau from an amorphous structure into more ordered clusters”. Besides, the relative viability in [5] was 0.7.
